Measurements as given in ChEMBL document CHEMBL1141578, “Structure-based optimization of cephalothin-analogue boronic acids as beta-lactamase inhibitors” (Bioorg Med Chem, 2008).

Tests used:
[1] = Inhibition of AmpC beta lactamase N289A mutant
Procedure, shortened: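 Rates were taken at steady state after the lag phase. Ki came from progress curves with and without inhibitor (Waley method), averaged over five inhibitor concentrations giving ≥50% inhibition, each in triplicate.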

[2] = Inhibition of AmpC beta lactamase
[3] = Inhibition of beta lactamase TEM30
[4] = Inhibition of beta lactamase TEM1

| SMILES | Ki [2] [µM] | Ki [1] [µM] | Ki [3] [µM] | Ki [4] [µM] |
| --- | --- | --- | --- | --- |
| O=C(Cc1cccs1)N[C@H](B(O)O)c1cccc(C(=O)O)c1 | 0.001 | 0.017 | 7.8 | 0.064 |
| O=C(O)/C=C/c1cccc([C@H](NC(=O)Cc2cccs2)B(O)O)c1 |  | 0.0028 | 3.8 | 0.106 |
| CC(=O)NCB(O)O [ACETAMIDOMETHYLBORONIC ACID] | 18.5 |  |  |  |
| CB(O)O [METHANE BORONIC ACID] | 1000 |  |  |  |

More lines, in order of falling Ki [2], values ahead:

| Ki [2] [µM] | SMILES | Ki [1] [µM] | Ki [3] [µM] | Ki [4] [µM] |
| --- | --- | --- | --- | --- |
| 0.32 | O=C(Cc1cccs1)NCB(O)O |  |  |  |
| 0.32 | CC(=O)OCC1=C(C(=O)O)N2C(=O)[C@@H](NC(=O)Cc3cccs3)[C@H]2SC1 [CEPHALOTHIN] |  |  |  |
| 0.035 | O=C(Cc1cccs1)N[C@H](B(O)O)c1ccccc1 |  |  |  |
